Measured values of several laboratories.
Each line is one published result; the experiments were not run side by side.
rep main protease: Replicase polyprotein 1ab, main protease (rep, Porcine epidemic diarrhea virus, UniProt P0C6Y4)
rep papain-like protease: Replicase polyprotein 1ab, papain-like protease (rep, Porcine epidemic diarrhea virus, UniProt P0C6Y4)
SLC6A4: Sodium-dependent serotonin transporter (SLC6A4, Homo sapiens, UniProt P31645)

SMILES	target	test	setting	measurement	value
O=C(NCc1cc(O)c(O)c(Br)c1)c1ccccc1	rep main protease	enzyme activity, inhibitor, FRET	10 µM	inhibition	74.8%
COc1cc(-c2cc(C(C)=O)n3ccccc23)c(OC)cc1Cn1ccnc1	Bromodomain adjacent to zinc finger domain protein 2B, bromodomain (BAZ2B, Homo sapiens, UniProt Q9UIF8)	thermal stability, DSF		ΔTm	2.1 °C
O=C(NCc1cc(O)c(O)c(Br)c1)c1cccc(C(F)(F)F)c1	rep papain-like protease	enzyme activity, inhibitor, FRET	10 µM	inhibition	102%
CCCCC(=O)Nc1ccc(-c2ccc3ncn(CCC)c(=O)c3c2)cn1	BDNF/NT-3 growth factors receptor (NTRK2, Homo sapiens, UniProt Q16620)	binding, competition with immobilised ligand	0.5 µM	remaining binding	100%
N#CC[C@@]12C[C@@H]1[C@@H](n1cnc3c(NCCCCCCc4ccccc4)nc(I)nc31)[C@H](O)[C@@H]2O	SLC6A4	ligand displacement, radioligand	10 µM	inhibition	56%
Cc1cc(O)c(-c2ccc([C@@H](C)CN(C)C)cc2)c2c1[nH]c(=O)c1sccc12	Calcium/calmodulin-dependent protein kinase type 1D (CAMK1D, Homo sapiens, UniProt Q8IU85)	cell-free assay, inhibitor	0.1 µM, lysate	inhibition	-8.71%
CN1CCc2cccc3c2[C@H]1Cc1ccc(O)c(O)c1-3	D(1A) dopamine receptor (DRD1, Homo sapiens, UniProt P21728)	cAMP, agonist		Emax	~100%
O=C(NCc1cc(O)c(O)c(Br)c1)c1ccc(Cl)nc1	rep main protease	enzyme activity, inhibitor, FRET	10 µM	inhibition	6.11%
O[C@@H]1[C@H](O)[C@@H]2C[C@@H]2[C@H]1n1cnc2c(NCCC3CC3)ncnc21	SLC6A4	ligand displacement, radioligand	10 µM, cell membranes	inhibition	14%
C1=C/COCc2cc(ccc2OCCN2CCCC2)Nc2nccc(n2)-c2cccc(c2)COC/1	Rhodopsin kinase GRK7 (GRK7, Homo sapiens, UniProt Q8WTQ7)	binding	0.1 µM	remaining binding	86%
CCOC(=O)[C@@]12C[C@@H]1[C@@H](n1ccc3c(NCCCCc4ccccc4)nc(C#Cc4ccccc4)nc31)[C@H](O)[C@@H]2O	SLC6A4	ligand displacement, radioligand	10 µM	inhibition	9%
COc1cc(CNC(=O)c2ccc3ccccc3n2)cc(Br)c1OC	rep main protease	enzyme activity, inhibitor, FRET	10 µM	inhibition	85.2%
CSc1nc(NCCC2CC2)c2ncn([C@H]3[C@H](O)[C@H](O)[C@@H]4C[C@@H]43)c2n1	SLC6A4	ligand displacement, radioligand	10 µM	inhibition	17%
O=C(O)c1cccc(-c2noc(-c3ccccc3F)n2)c1	Flavin reductase (NADPH) (BLVRB, Homo sapiens, UniProt P30043)	binding, SPR		kon	3060 M⁻¹ s⁻¹
COc1cc(CNC(=O)c2ccc(OC(F)(F)F)cc2)cc(Br)c1OC	rep papain-like protease	enzyme activity, inhibitor, FRET	10 µM	inhibition	10.8%
CCOC(=O)[C@@]12C[C@@H]1[C@@H](n1cnc3c(NCc4cccc(Cl)c4)nc(I)nc31)[C@H](O)[C@@H]2O	SLC6A4	ligand displacement, radioligand	10 µM	inhibition	-5%
O=C(NCc1cc(O)c(O)c(Br)c1)c1ccncc1Cl	rep papain-like protease	enzyme activity, inhibitor, FRET	10 µM	inhibition	44.4%
CCOC(=O)[C@@]12C[C@@H]1[C@@H](n1cnc3c(NCc4cccc(Cl)c4)nc(C#Cc4ccc(Cl)s4)nc31)[C@H](O)[C@@H]2O	SLC6A4	ligand displacement, radioligand	10 µM	inhibition	13%
